Results: ChEMBL document CHEMBL3853321, “Optimization of Platelet-Derived Growth Factor Receptor (PDGFR) Inhibitors for Duration of Action, as an Inhaled Therapy for Lung Remodeling in Pulmonary Arterial Hypertension” (J Med Chem, 2016)
Values after ≈ are worked out from the molar mass of the structure shown. Values belong to the molecule of their own block, whether it stands above or below them. Active and inactive are the calls of the source. The calls are words filed in the database; no cut-off is given here.

How the values were obtained:
[1] = Transcellular permeability of the compound by PAMPA; format: ADME
[2] = Solubility of the compound using 10%PEG200/[…]D5W by high-throughput assay; format: physicochemical
Method in brief: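 Solubility determined in the intratracheal dosing vehicle, 10% PEG200/[…] D5W.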

[3] = system: Rattus norvegicus; assay: In vivo receptor occupancy at PDGFR-beta kinase domain in rat lung at 0.4 mg/kg, it measured after 7 hrs by immunoprecipitation assay; format: functional
[4] = Drug uptake in rat lung at 0.4 mg/kg, it at 7 hrs; format: ADME, organism-based; settings: inhaled or intranasal, read-out: Drug uptake
Method in brief: (§1)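 Single intratracheal dose as a solution in 10% PEG200/[…] D5W vehicle; compound concentration measured in lung tissue at 7 h or 24 h after dosing.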

[5] = system: Rattus norvegicus; assay: In vivo receptor occupancy at PDGFR-beta kinase domain in rat lung at 0.1 mg/kg, it measured after 7 hrs by immunoprecipitation assay; format: functional
[6] = Drug uptake in rat lung at 0.1 mg/kg, it at 7 hrs; format: ADME, organism-based; settings: inhaled or intranasal, read-out: Drug uptake; method in brief: as §1
[7] = system: Rattus norvegicus; assay: In vivo receptor occupancy at PDGFR-beta kinase domain in rat lung at 0.1 mg/kg, it measured after 24 hrs by immunoprecipitation assay; format: functional
[8] = Drug uptake in rat lung at 0.1 mg/kg, it at 24 hrs; format: ADME, organism-based; settings: inhaled or intranasal, read-out: Drug uptake; method in brief: as §1
[9] = biological target: Voltage-gated inwardly rectifying potassium channel KCNH2 (Homo sapiens, UniProt Q12809); assay: Inhibition of human ERG
[10] = biological target: T1, Muscarinic acetylcholine receptor M1 (Homo sapiens, UniProt P11229); assay: Inhibition of M1 receptor (unknown origin)
T1 sequence (P11229 whole entry): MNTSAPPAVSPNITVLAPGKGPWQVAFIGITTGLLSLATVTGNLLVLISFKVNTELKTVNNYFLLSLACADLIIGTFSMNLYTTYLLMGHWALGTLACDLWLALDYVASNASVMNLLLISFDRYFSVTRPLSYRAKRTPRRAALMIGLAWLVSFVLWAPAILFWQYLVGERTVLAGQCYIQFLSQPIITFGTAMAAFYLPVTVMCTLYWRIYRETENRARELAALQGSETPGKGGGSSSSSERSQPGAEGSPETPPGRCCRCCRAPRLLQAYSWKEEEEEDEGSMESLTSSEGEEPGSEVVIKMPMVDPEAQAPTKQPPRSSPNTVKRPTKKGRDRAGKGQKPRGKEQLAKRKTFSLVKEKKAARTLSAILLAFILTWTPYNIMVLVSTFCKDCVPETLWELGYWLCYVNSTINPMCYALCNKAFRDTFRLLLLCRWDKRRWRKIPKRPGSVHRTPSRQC

[11] = biological target: Histamine H3 receptor (Homo sapiens, UniProt Q9Y5N1); assay: Inhibition of H3 receptor (unknown origin)
[12] = Drug uptake in blood of rat monocrotaline model of pulmonary arterial hypertension at 0.01 mg/kg, it; format: ADME, organism-based; settings: in vivo, inhaled_or_intranasal, read-out: Drug uptake
[13] = Drug uptake in blood of rat monocrotaline model of pulmonary arterial hypertension at 0.03 mg/kg, it; format: ADME, organism-based; settings: in vivo, inhaled_or_intranasal, read-out: Drug uptake
[14] = Drug uptake in blood of rat monocrotaline model of pulmonary arterial hypertension at 0.1 mg/kg, it; format: ADME, organism-based; settings: in vivo, inhaled_or_intranasal, read-out: Drug uptake
[15] = Half life in rat; format: ADME; settings: in vivo
[16] = Oral bioavailability in it dosed rat; format: ADME, organism-based; settings: in vivo
[17] = system: Rattus norvegicus; assay: Anti-remodeling activity in rat monocrotaline model of pulmonary arterial hypertension assessed as reduction in MCT-induced muscularization of small blood vessels in lung at 0.03 mg/kg, it administered twice daily for 7 days by histological analysis relative to control; format: functional; design: scale not given: the % may be the effect or the level left
Method in brief: (§2)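 Rats given monocrotaline two weeks beforehand so pathology develops; compound then given intratracheally twice daily for seven days (therapeutic mode). Read-out: percentage of fully muscularized small pulmonary vessels; group values given as mean with SEM.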

[18] = system: Rattus norvegicus; assay: Anti-remodeling activity in it dosed rat monocrotaline model of pulmonary arterial hypertension assessed as reduction in MCT-induced muscularization of small blood vessels in lung administered twice daily for 7 days by histological analysis; format: functional; settings: 168 h, read-out: MED; method in brief: as §2
[19] = biological target: Platelet-derived growth factor receptor alpha (Homo sapiens, UniProt P16234); assay: Inhibition of PDGFRalpha kinase domain (unknown origin) assessed as reduction in probe peptide substrate phosphorylation by capillary electrophoresis
[20] = Drug uptake in blood of rat monocrotaline model of pulmonary arterial hypertension at 100 mg/kg, po; format: ADME, organism-based; settings: in vivo, read-out: Drug uptake
[21] = system: Rattus norvegicus; assay: Anti-remodeling activity in rat monocrotaline model of pulmonary arterial hypertension assessed as reduction in MCT-induced muscularization of small blood vessels in lung at 100 mg/kg, po administered once daily for 7 days by histological analysis
[22] = system: Rattus norvegicus; assay: In vivo receptor occupancy at PDGFR-beta kinase domain in rat lung at 1 mg/kg, it measured after 7 hrs by immunoprecipitation assay; format: functional
[23] = Drug uptake in rat lung at 1 mg/kg, it at 7 hrs; format: ADME, organism-based; settings: inhaled or intranasal, read-out: Drug uptake; method in brief: as §1
[24] = system: Rattus norvegicus; assay: In vivo receptor occupancy at PDGFR-beta kinase domain in rat lung at 0.4 mg/kg, it measured after 24 hrs by immunoprecipitation assay; format: functional
[25] = Drug uptake in rat lung at 0.4 mg/kg, it at 24 hrs; format: ADME, organism-based; settings: inhaled or intranasal, read-out: Drug uptake; method in brief: as §1

Chain of Voltage-gated inwardly rectifying potassium channel KCNH2 (Q12809 whole entry): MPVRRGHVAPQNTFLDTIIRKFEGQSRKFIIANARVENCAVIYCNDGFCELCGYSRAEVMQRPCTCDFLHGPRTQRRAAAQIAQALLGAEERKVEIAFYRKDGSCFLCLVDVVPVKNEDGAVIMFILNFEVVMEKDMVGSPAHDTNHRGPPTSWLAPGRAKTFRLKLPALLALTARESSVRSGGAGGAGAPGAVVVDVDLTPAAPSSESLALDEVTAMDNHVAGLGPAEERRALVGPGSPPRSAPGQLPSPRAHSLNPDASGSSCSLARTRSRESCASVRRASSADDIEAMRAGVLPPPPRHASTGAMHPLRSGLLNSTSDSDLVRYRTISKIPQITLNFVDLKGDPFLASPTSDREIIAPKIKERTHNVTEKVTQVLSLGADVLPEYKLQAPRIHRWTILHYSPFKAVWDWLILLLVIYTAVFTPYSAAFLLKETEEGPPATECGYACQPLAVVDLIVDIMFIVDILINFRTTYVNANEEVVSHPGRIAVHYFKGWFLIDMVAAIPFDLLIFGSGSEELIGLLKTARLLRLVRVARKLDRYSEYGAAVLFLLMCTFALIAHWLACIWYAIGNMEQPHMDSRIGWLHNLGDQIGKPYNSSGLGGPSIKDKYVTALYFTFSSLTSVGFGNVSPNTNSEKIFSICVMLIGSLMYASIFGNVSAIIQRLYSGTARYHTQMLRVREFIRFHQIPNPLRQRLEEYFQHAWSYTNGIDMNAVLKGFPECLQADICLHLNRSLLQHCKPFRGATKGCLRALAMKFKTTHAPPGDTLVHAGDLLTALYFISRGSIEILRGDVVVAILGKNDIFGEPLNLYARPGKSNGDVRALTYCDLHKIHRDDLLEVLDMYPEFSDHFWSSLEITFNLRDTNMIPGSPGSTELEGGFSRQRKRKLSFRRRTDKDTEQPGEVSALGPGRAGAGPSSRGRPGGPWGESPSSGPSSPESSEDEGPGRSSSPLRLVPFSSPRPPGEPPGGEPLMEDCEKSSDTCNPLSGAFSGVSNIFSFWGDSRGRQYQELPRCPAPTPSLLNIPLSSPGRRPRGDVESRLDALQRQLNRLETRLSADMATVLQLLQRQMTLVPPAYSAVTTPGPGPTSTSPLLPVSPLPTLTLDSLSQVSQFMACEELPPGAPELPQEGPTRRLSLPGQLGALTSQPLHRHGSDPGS
Chain of Platelet-derived growth factor receptor alpha (P16234 whole entry, the tested form may be a part): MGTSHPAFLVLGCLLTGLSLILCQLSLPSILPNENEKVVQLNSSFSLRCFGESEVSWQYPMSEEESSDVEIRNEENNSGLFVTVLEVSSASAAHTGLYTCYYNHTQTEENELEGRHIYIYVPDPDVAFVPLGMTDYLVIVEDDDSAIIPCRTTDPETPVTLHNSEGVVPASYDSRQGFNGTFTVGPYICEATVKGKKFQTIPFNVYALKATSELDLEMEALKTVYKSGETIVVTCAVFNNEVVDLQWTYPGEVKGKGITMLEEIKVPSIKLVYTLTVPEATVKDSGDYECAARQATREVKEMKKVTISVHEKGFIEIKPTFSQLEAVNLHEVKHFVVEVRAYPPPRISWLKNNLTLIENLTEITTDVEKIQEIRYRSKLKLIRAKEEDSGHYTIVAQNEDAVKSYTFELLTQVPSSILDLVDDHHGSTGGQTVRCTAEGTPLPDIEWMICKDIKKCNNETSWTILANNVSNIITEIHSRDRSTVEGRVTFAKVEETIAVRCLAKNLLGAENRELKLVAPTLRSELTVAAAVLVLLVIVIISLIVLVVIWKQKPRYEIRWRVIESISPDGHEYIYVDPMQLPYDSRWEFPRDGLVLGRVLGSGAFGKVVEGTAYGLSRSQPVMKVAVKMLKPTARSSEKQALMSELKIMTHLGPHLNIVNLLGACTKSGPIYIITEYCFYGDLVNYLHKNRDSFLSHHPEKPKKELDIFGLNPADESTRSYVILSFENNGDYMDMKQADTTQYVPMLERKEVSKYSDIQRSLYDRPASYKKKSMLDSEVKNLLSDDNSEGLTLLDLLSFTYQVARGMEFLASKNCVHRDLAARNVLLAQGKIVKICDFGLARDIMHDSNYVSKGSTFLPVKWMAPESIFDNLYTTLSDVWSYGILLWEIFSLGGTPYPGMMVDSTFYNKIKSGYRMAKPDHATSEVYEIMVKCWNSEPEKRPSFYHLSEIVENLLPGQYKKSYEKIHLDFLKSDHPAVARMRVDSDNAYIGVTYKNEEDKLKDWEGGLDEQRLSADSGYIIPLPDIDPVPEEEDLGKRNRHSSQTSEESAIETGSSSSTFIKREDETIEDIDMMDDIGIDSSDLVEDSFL
Chain of Histamine H3 receptor (Q9Y5N1 whole entry): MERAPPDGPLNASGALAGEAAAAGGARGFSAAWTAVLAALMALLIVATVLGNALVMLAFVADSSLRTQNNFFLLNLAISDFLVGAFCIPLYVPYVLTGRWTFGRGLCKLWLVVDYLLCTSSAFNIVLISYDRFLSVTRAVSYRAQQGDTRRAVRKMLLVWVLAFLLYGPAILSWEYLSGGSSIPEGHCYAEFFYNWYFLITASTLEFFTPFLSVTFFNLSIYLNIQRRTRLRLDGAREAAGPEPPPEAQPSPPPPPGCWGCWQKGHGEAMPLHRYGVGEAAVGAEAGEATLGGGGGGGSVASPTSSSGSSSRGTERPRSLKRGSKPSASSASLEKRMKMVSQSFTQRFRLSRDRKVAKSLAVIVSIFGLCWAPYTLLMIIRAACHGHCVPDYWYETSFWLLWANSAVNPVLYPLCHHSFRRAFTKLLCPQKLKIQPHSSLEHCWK

- permeability [1]: 0.6%
SMILES: Cn1nccc1-c1ccn2c(C(=O)Nc3cc(C(=O)NCCN4CCCC4(C)C)ccc3F)cnc2c1

- permeability [1]: 17%
- solubility [2]: > 1000 µg/mL
- concentration at 7 h [4]: 3950 nM
SMILES: Cc1ncc(C(=O)NCc2ccccc2N2CCN(C)CC2)cc1NC(=O)c1cnn2cc(-c3ccnn3C)ccc12
- Occ [3]: 83%

- permeability [1]: 70%
- solubility [2]: > 1000 µg/mL
- concentration at 7 h [4]: 221 nM
SMILES: CN1CCN(c2ccccc2CNC(=O)c2ccc(F)c(NC(=O)c3cnn4cc(-c5ccnn5C)ccc34)c2)CC1
- Occ [3]: 29%

- permeability [1]: 83.1%
SMILES: CN1CCN(c2ccccc2CNC(=O)c2ccc(F)c(NC(=O)c3cnc4ccccn34)c2)CC1

- permeability [1]: 5.4%
- solubility [2]: 590 µg/mL (≈ 1140 µM)
- concentration at 7 h [6]: 302 nM
- concentration at 24 h [8]: 44 nM
SMILES: C[C@@H]1CCC[C@H](C)N1CCNC(=O)c1ccc(F)c(NC(=O)c2cnc3cc(-c4ccnn4C)ccn23)c1
- Occ [5]: 75%
- Occ [7]: 0%

- permeability [1]: 0.7%
- solubility [2]: > 1000 µg/mL
- concentration at 7 h [6]: 1030 nM
- concentration at 24 h [8]: 420 nM
SMILES: Cn1cc(-c2ccn3c(C(=O)Nc4cc(C(=O)NCCN5CCCC5(C)C)ccc4F)cnc3c2)cn1
- Occ [5]: 82%
- Occ [7]: 51%

- permeability [1]: 26.3%
SMILES: CN1CCN(c2ccccc2CNC(=O)c2ccc(F)c(NC(=O)c3cnc4cc(-c5cnn(C)c5)ccn34)c2)CC1

- permeability [1]: 23%
SMILES: CCN(CCNC(=O)c1ccc(F)c(NC(=O)c2cnc3cc(-c4ccnn4C)ccn23)c1)C(C)(C)C

- permeability [1]: 4.7%
- IC50 [10]: 5 µM
- IC50 [11]: 5 µM
- solubility [2]: > 1000 µg/mL
- concentration at 7 h [6]: 1300 nM
- concentration at 24 h [8]: 680 nM
- concentration [12]: 210 nM
- concentration [13]: 750 nM
- concentration [14]: 1900 nM
- half-life [15]: 14 h
- bioavailability [16]: 90%
SMILES: Cc1ncc(C(=O)NCCN2CCCC2(C)C)cc1NC(=O)c1cnn2cc(-c3cnn(C)c3)ccc12
- IC50 [9]: > 30 µM
- Occ [5]: 88%
- Occ [7]: 81%
- Activity [17]: 14.3%
- minimal effective dose [18]: 0.03 mg/kg

- permeability [1]: 0%
- IC50 [19]: < 0.0001 µM
SMILES: CN1CCN(c2ccccc2CNC(=O)c2ccc(F)c(NC(=O)c3cnc4cc(-c5cc[nH]n5)ccn34)c2)CC1

- concentration [20]: 306000 nM
SMILES: Cc1ccc(NC(=O)c2ccc(CN3CCN(C)CC3)cc2)cc1Nc1nccc(-c2cccnc2)n1 [IMATINIB]
- Activity [21]: Active

- permeability [1]: 23%
SMILES: CN1CCN(c2ccccc2CNC(=O)c2ccc(F)c(NC(=O)c3cnc4cc(-c5cccnc5)ccn34)c2)CC1

- permeability [1]: 81%
SMILES: Cn1nccc1-c1ccn2c(C(=O)Nc3cc(C(=O)NCC4CCC(C)(C)O4)ccc3F)cnc2c1 (centres undefined)

- permeability [1]: 0%
SMILES: CN(CCNC(=O)c1ccc(F)c(NC(=O)c2cnc3cc(-c4ccnn4C)ccn23)c1)C(C)(C)C

- permeability [1]: 11%
- solubility [2]: < 10 µg/mL
- concentration at 7 h [23]: 276000 nM
SMILES: Cn1nccc1-c1ccn2c(C(=O)Nc3cc(C(=O)NCc4ccc(F)c(F)c4)ccc3F)cnc2c1
- Occ [22]: 27%

- permeability [1]: 4.8%
- solubility [2]: 770 µg/mL (≈ 1360 µM)
- concentration at 7 h [6]: 687 nM
- concentration at 7 h [4]: 687 nM
- concentration at 24 h [25]: 60 nM
SMILES: CN1CCN(c2ccccc2CNC(=O)c2ccc(F)c(NC(=O)c3cnc4cc(-c5ccnn5C)ccn34)c2)CC1
- Occ [5]: 54%
- Occ [3]: 70%
- Occ [24]: 9%
